Data as given in ChEMBL document CHEMBL1143202.
The source made the active and inactive calls. The calls are words filed in the database; no cut-off is given here.

Legend:
[1] = species on record: Rattus norvegicus; assay: Inhibition of NADH-cytochrome c reductase in Wistar Albino rat liver mitochondria at 50 uM relative to control; design: scale not given: the % may be the effect or the level left
[2] = species on record: Rattus norvegicus; assay: Inhibition of succinate-cytochrome c reductase in Wistar Albino rat liver mitochondria at 100 uM relative to control; design: scale not given: the % may be the effect or the level left
[3] = species on record: Rattus norvegicus; assay: Inhibition of ATPase in Wistar Albino rat livers intact mitochondria at 75 uM relative to control; design: scale not given: the % may be the effect or the level left
[4] = species on record: Rattus norvegicus; assay: Effect on ADP/O ratio in Wistar Albino rat liver mitochondria at 25 uM in presence of succinate relative to control; assay type: functional
In short: (§1)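 Isolated rat liver mitochondria respiring on glutamate or succinate as substrate; oxygen consumption recorded. State 3 is the rate after ADP addition and state 4 the rate after ADP is exhausted. The respiratory control coefficient (RCC) and ADP/O ratio were determined in the same runs. Flavone tested across 25–200 μM.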

[5] = species on record: Rattus norvegicus; assay: Inhibition of ATPase in Wistar Albino rat livers intact mitochondria at 100 uM in presence of FCCP relative to control; design: scale not given: the % may be the effect or the level left
[6] = species on record: Rattus norvegicus; assay: Effect on oxygen consumption rate in Wistar Albino rat liver mitochondria assessed as inhibition in state 3 respiration at 25 uM in presence of succinate relative to control; assay type: functional; design: scale not given: the % may be the effect or the level left; in short: as §1
[7] = species on record: Rattus norvegicus; assay: Effect on respiratory control coefficient in Wistar Albino rat liver mitochondria at 50 uM in presence of succinate relative to control; assay type: functional; in short: as §1
[8] = species on record: Rattus norvegicus; assay: Inhibition of succinate oxidase in Wistar Albino rat liver mitochondria at 25 uM relative to control; design: scale not given: the % may be the effect or the level left
[9] = species on record: Rattus norvegicus; assay: Inhibition of succinate-cytochrome c reductase in Wistar Albino rat liver mitochondria at 75 uM relative to control; design: scale not given: the % may be the effect or the level left
[10] = species on record: Rattus norvegicus; assay: Effect on oxygen consumption rate in Wistar Albino rat liver mitochondria assessed as inhibition in state 3 respiration at 200 uM in presence of sodium glutamate relative to control; assay type: functional; design: scale not given: the % may be the effect or the level left; in short: as §1
[11] = species on record: Rattus norvegicus; assay: Inhibition of NADH-cytochrome c reductase in Wistar Albino rat liver mitochondria at 100 uM relative to control; design: scale not given: the % may be the effect or the level left
[12] = species on record: Rattus norvegicus; assay: Inhibition of NADH-cytochrome c reductase in Wistar Albino rat liver mitochondria at 200 uM relative to control; design: scale not given: the % may be the effect or the level left
[13] = system: Liver; assay: Reduction of cytochrome c in rat liver mitochondria in presence of NADH at 200 uM; assay type: functional
[14] = species on record: Rattus norvegicus; assay: Effect on respiratory control coefficient in Wistar Albino rat liver mitochondria at 50 uM in presence of sodium glutamate relative to control; assay type: functional; in short: as §1
[15] = species on record: Rattus norvegicus; assay: Inhibition of ATPase in Wistar Albino rat livers disrupted mitochondria at 200 uM relative to control; design: scale not given: the % may be the effect or the level left
[16] = species on record: Rattus norvegicus; assay: Effect on respiratory control coefficient in Wistar Albino rat liver mitochondria at 25 uM in presence of succinate relative to control; assay type: functional; in short: as §1
[17] = species on record: Rattus norvegicus; assay: Inhibition of succinate-cytochrome c reductase in Wistar Albino rat liver mitochondria at 50 uM relative to control; design: scale not given: the % may be the effect or the level left
[18] = species on record: Rattus norvegicus; assay: Inhibition of succinate dehydrogenase in Wistar Albino rat liver mitochondria at 50 uM relative to control; design: scale not given: the % may be the effect or the level left
[19] = species on record: Rattus norvegicus; assay: Effect on ADP/O ratio in Wistar Albino rat liver mitochondria at 25 uM in presence of sodium glutamate relative to control; assay type: functional; in short: as §1
[20] = species on record: Rattus norvegicus; assay: Effect on ADP/O ratio in Wistar Albino rat liver mitochondria at 75 uM in presence of sodium glutamate relative to control; assay type: functional; in short: as §1
[21] = species on record: Rattus norvegicus; assay: Effect on respiratory control coefficient in Wistar Albino rat liver mitochondria at 100 uM in presence of sodium glutamate relative to control; assay type: functional; in short: as §1
[22] = species on record: Rattus norvegicus; assay: Inhibition of succinate oxidase in Wistar Albino rat liver mitochondria at 50 uM relative to control; design: scale not given: the % may be the effect or the level left
[23] = species on record: Rattus norvegicus; assay: Inhibition of ATPase in Wistar Albino rat livers intact mitochondria at 75 uM in presence of FCCP relative to control; design: scale not given: the % may be the effect or the level left
[24] = species on record: Rattus norvegicus; assay: Effect on oxygen consumption rate in Wistar Albino rat liver mitochondria assessed as inhibition in state 4 respiration at 25 uM in presence of succinate relative to control; assay type: functional; design: scale not given: the % may be the effect or the level left; in short: as §1
[25] = species on record: Rattus norvegicus; assay: Effect on oxygen consumption rate in Wistar Albino rat liver mitochondria assessed as inhibition in state 4 respiration at 75 uM in presence of succinate relative to control; assay type: functional; design: scale not given: the % may be the effect or the level left; in short: as §1
[26] = species on record: Rattus norvegicus; assay: Inhibition of NADH dehydrogenase in Wistar Albino rat liver mitochondria at 25 uM relative to control; design: scale not given: the % may be the effect or the level left
[27] = species on record: Rattus norvegicus; assay: Inhibition of ATPase in Wistar Albino rat livers intact mitochondria at 25 uM in presence of FCCP relative to control; design: scale not given: the % may be the effect or the level left
[28] = species on record: Rattus norvegicus; assay: Effect on oxygen consumption rate in Wistar Albino rat liver mitochondria assessed as inhibition in state 3 respiration at 50 uM in presence of succinate relative to control; assay type: functional; design: scale not given: the % may be the effect or the level left; in short: as §1
[29] = species on record: Rattus norvegicus; assay: Inhibition of succinate dehydrogenase in Wistar Albino rat liver mitochondria at 100 uM relative to control; design: scale not given: the % may be the effect or the level left
[30] = species on record: Rattus norvegicus; assay: Inhibition of NADH-cytochrome c reductase in Wistar Albino rat liver mitochondria at 75 uM relative to control; design: scale not given: the % may be the effect or the level left
[31] = system: Liver; assay: Reduction of cytochrome c in rat liver mitochondria in presence of SOD at 200 uM; assay type: functional; design: scale not given: the % may be the effect or the level left
[32] = species on record: Rattus norvegicus; assay: Inhibition of cytochrome c oxidase in Wistar Albino rat liver mitochondria at 25 uM relative to control; design: scale not given: the % may be the effect or the level left
[33] = species on record: Rattus norvegicus; assay: Inhibition of ATPase in Wistar Albino rat livers intact mitochondria at 100 uM relative to control; design: scale not given: the % may be the effect or the level left
[34] = species on record: Rattus norvegicus; assay: Inhibition of ATPase in Wistar Albino rat livers intact mitochondria at 50 uM relative to control; design: scale not given: the % may be the effect or the level left
[35] = species on record: Rattus norvegicus; assay: Inhibition of NADH dehydrogenase in Wistar Albino rat liver mitochondria at 200 uM relative to control; design: scale not given: the % may be the effect or the level left
[36] = species on record: Rattus norvegicus; assay: Inhibition of ATPase in Wistar Albino rat livers intact mitochondria at 25 uM relative to control; design: scale not given: the % may be the effect or the level left
[37] = species on record: Rattus norvegicus; assay: Inhibition of ATPase in Wistar Albino rat livers intact mitochondria at 200 uM relative to control; design: scale not given: the % may be the effect or the level left
[38] = species on record: Rattus norvegicus; assay: Effect on ADP/O ratio in Wistar Albino rat liver mitochondria at 100 uM in presence of succinate relative to control; assay type: functional; in short: as §1
[39] = species on record: Rattus norvegicus; assay: Inhibition of succinate oxidase in Wistar Albino rat liver mitochondria at 100 uM relative to control; design: scale not given: the % may be the effect or the level left
[40] = species on record: Rattus norvegicus; assay: Inhibition of succinate oxidase in Wistar Albino rat liver mitochondria at 200 uM relative to control; design: scale not given: the % may be the effect or the level left
[41] = species on record: Rattus norvegicus; assay: Effect on ADP/O ratio in Wistar Albino rat liver mitochondria at 50 uM in presence of succinate relative to control; assay type: functional; in short: as §1

COc1c(O)cc2oc(-c3ccc(O)c(O)c3)cc(=O)c2c1O
Activity [1]: 45%
Activity [2]: 29%
Activity [3]: 98%
Activity [4]: 85.8%
Activity [5]: 100%
Activity [6]: 83%
Activity [7]: 55.1%
Activity [8]: 87%
Activity [9]: 12%
Activity [10]: 19.8%
Activity [11]: 40%
Activity [12]: 19%
Activity [13]: Active
Activity [14]: 66.5%
Activity [15]: 90%
Activity [16]: 76.4%
Activity [17]: 23%
Activity [18]: 69%
Activity [19]: 92.8%
Activity [20]: 90.6%
Activity [21]: 24.9%
Activity [22]: 83%
Activity [23]: 97%
Activity [24]: 106%
Activity [25]: 121%
Activity [26]: 42%
Activity [27]: 93%
Activity [28]: 55.2%
Activity [29]: 50%
Activity [30]: 46%
Activity [31]: 46%
Activity [32]: 98%
Activity [33]: 97%
Activity [34]: 94%
Activity [35]: 39%
Activity [36]: 99%
Activity [37]: 101%
Activity [38]: 74.7%
Activity [39]: 77%
Activity [40]: 77%
Activity [41]: 85.4%
